APJ antagonist – antagonists of human apelin receptor APJ, primary screen, CHO-K1 cells, beta-arrestin complementation, luminescence. P35414. inhibition, % at 20 µM. 0.32% of 330,000 active. AID 2521, 2010;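 active means inhibition above about 40% at 20 µM, limit read from the data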;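 further: cells challenged with 10 nM apelin-13 agonist together with compound; plate controls were apelin-13 plus DMSO wells for no effect and DMSO wells lacking apelin-13 for full effect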
APJ agonist – agonists of human apelin receptor APJ, primary screen, CHO-K1 cells, PathHunter beta-arrestin, luminescence; P35414; 0% DMSO wells, 100% apelin; activation, % at 20 µM; 0.11% of 330,000 active;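 active means activation more than six SD over the plate average, tested at 20 µM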;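 further: 0% = DMSO alone and 100% = apelin-13 at 10 nM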
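Assay system: engineered CHO-K1 APJ arrestin reporter cells; Amount: 1000 CHO-K1 reporter cells seeded per well; Dosing: one dose, 20 µM compound, 1% DMSO; Times: compound stimulation 90 min at 25 °C, detection 60 min; Measured by: luminescent beta-gal fragment complementation, chemiluminescent substrate; Read-out: APJ–arrestin association signal; Controls: DMSO vs Apelin-13 10 nM.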
CCR6 antag – CCR6 receptor antagonists, primary screen, cell-based, CHO-K1, luminescence, beta-arrestin, uHTS. CHO-K1 CCR6 PathHunter beta-arrestin, CCL20-stimulated. inhibition, % at 20 µM. 0.49% of 340,000 active. C-C chemokine receptor type 6 (Homo sapiens), P51684;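 active means compounds whose inhibition of the agonist-driven luminescence signal at 20 µM reaches about 50%, limit read from the data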;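 further: cells stimulated with CCL20 at 14 nM final; plate controls were DMSO with CCL20 for no effect and DMSO without agonist for full effect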
Target sequence (P51684 whole entry, looked up): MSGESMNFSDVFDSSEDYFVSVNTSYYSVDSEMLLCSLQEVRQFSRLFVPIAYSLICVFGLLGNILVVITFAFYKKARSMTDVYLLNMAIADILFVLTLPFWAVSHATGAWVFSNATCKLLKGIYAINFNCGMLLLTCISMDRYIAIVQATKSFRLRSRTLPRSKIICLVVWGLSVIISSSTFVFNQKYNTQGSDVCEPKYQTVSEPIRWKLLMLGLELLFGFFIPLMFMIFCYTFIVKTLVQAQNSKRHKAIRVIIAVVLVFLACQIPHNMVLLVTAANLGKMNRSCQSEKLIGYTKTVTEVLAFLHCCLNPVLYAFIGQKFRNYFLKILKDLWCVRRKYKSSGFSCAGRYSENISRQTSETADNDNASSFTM
CXCR6 block – CXCR6 receptor inhibitors, primary screen, cell-based, beta-arrestin, luminescence, CHO-K1 PathHunter, 1536-well; C-X-C chemokine receptor type 6 (Homo sapiens), O00574; 0.36% of 360,000 active; inhibition, % at 20 µM; AID 602244, 2012; in the data active means inhibition above about 34%, passing the limit was not always enough;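 further: antagonist mode with CXCL16 agonist at 10 nM final; 0% = 10 nM CXCL16 with DMSO and 100% = unstimulated wells without agonist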
EBI2 antag – EBI2 receptor antagonists, beta-arrestin recruitment, primary screen, cell-based, luminescence, 7a,25-OHC stimulation, uHTS; inhibition, % at 5 µM; G-protein coupled receptor 183 (Homo sapiens), P32249; 0.81% of 360,000 active; 7a,25-OHC stimulated; in the data active means inhibition above about 38%;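 further: enzyme fragment complementation signal reports receptor beta-arrestin coupling in cells; 0% = agonist plus DMSO wells and 100% = wells without agonist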
B2AR ag – beta2AR agonists driving receptor internalization, primary screen, cell-based, FAP fluorogen, flow cytometry; Beta-2 adrenergic receptor (Homo sapiens), P07550; Am2.2-beta2AR cells; response, % (test concentration not listed); 0.43% of 340,000 active; AID 504454, 2011;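 active means response above a set limit, near 3 SD of response in nonfluorescent compounds, cut at about 42% in these data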
APJ antag conf – APJ antagonists blocking beta-arrestin recruitment, confirmation, cell-based, luminescence, single concentration, uHTS hits | shares compounds with APJ antagonist | antagonist mode | inhibition, % at 20 µM | 66% of 950 active; in the data active means inhibition above about 50%
Active calls of the source: *. In the library only some 1.8% were active in any assay of this set; here they are far more common.

For Cc1cc(C)n(-c2nc(SCCN(C)C)c3c4c(sc3n2)CCCC4)n1 the results were APJ antagonist 49*, APJ agonist -11, CCR6 antag 19, CXCR6 block 2, EBI2 antag -8, B2AR ag 23 and APJ antag conf 38.
`O=C(CNc1ccc(Br)cc1)c1ccc(Br)s1` gave APJ antagonist 66*, APJ agonist -16, CCR6 antag 66*, CXCR6 block 41*, EBI2 antag 38, B2AR ag 3 and APJ antag conf 108*.
For COc1ccccc1OC(=O)c1cc2ccccc2oc1=O the results were APJ antagonist 11, APJ agonist -1, CCR6 antag -6, CXCR6 block -1, EBI2 antag -12 and B2AR ag -14.
For CC1=C(C(=O)N(C)C)CC(CC(=O)NCc2ccco2)C(=O)N1Cc1ccccc1 (centres undefined) the results were CXCR6 block 5 and EBI2 antag -2.
Screening COc1cc(NC(=O)CCN2CCN(c3ccccc3OC)CC2)cc(OC)c1 returned CXCR6 block 12 and EBI2 antag -2.
For CN1C(=O)/C(=C/c2ccc(O)c([N+](=O)[O-])c2)N(C)C1=S the results were APJ antagonist 46*, APJ agonist -8, CCR6 antag 57*, CXCR6 block 43*, EBI2 antag 3, B2AR ag -1 and APJ antag conf 85*.
For Nc1[nH]n2c(=O)cc(-c3ccccc3)nc2c1N=Nc1ccc(S(N)(=O)=O)cc1 the results were APJ antagonist 42*, APJ agonist -7, CCR6 antag 51*, CXCR6 block 22, EBI2 antag 12, B2AR ag 8 and APJ antag conf 65*.
For COc1ccc(C(=O)N2CCC(C)(C(=O)NS(=O)(=O)C3CC3)C2)c(OC)c1 (centres undefined) the results were CXCR6 block 4 and EBI2 antag -2.
For O=S(=O)(Nc1cccc2cccnc12)c1ccc(S(=O)(=O)N2CCCC2)cc1 the results were APJ antagonist 68*, APJ agonist -17, CCR6 antag 45, CXCR6 block 34, EBI2 antag 12, B2AR ag 29 and APJ antag conf 48.
For CCOc1ccc(C(=O)C2CCN(C(=O)c3ccccc3C(=O)O)CC2)cc1 the results were APJ antagonist -4, APJ agonist -4, CCR6 antag -14, CXCR6 block -4, EBI2 antag -5 and B2AR ag -4.
For O=[N+]([O-])c1ccc(N2CCN(S(=O)(=O)c3ccccc3)CC2)c2cccnc12 the results were APJ antagonist 46*, APJ agonist -5, CCR6 antag 52*, CXCR6 block 31, EBI2 antag 16, B2AR ag 1 and APJ antag conf 65*.
For CCn1cc(S(=O)(=O)Nc2cccnc2)cn1 the results were APJ antagonist 45*, APJ agonist 6, CCR6 antag -3, CXCR6 block -1, EBI2 antag -5, B2AR ag -3 and APJ antag conf 22.
Screening COC(=O)c1ccc(C)c(NC(=O)CCCN2C(=O)NC(C)(C)C2=O)c1 returned APJ antagonist -9, APJ agonist 0, CCR6 antag -2, CXCR6 block 7, EBI2 antag -6 and B2AR ag -5.
CC(C)C[C@@H](CN1CCCC1CN1C(=S)NC[C@@H]1Cc1ccccc1)N1C[C@H](Cc2ccc(O)cc2)N(CC2CCCCC2)C1=S (some centres undefined) was read as CXCR6 block 0 and EBI2 antag 16.
`CCOc1ccc(/C=N/NC(=S)NC2CC3CC2C2C=CCC32)cc1` (centres undefined) gave APJ antagonist 15, APJ agonist -1, CCR6 antag 11, CXCR6 block 6, EBI2 antag 36 and B2AR ag 27.
`CCc1nc2ccc(C(=O)NCCCN(C)C)cn2c1N(C)Cc1ccc(OC)cc1` gave CXCR6 block 1 and EBI2 antag -4.
`COc1cccc(/C=C/C(=O)OCC(=O)Nc2cccc(S(=O)(=O)NC3=NCCCCC3)c2)c1` gave APJ antagonist 2, APJ agonist -2, CCR6 antag 7, CXCR6 block 8, EBI2 antag 5 and B2AR ag 10.
Nc1nnc(SCC(=O)Nc2ccc(Cl)c(C(=O)O)c2)s1 was read as APJ antagonist 46*, APJ agonist -4, CCR6 antag -2, CXCR6 block -22, EBI2 antag 0, B2AR ag 0 and APJ antag conf 35.
CCOC(=O)C1=C(C)N=c2s/c(=C/c3cccc([N+](=O)[O-])c3O)c(=O)n2C1c1ccc(OC)cc1OC (centres undefined) was read as APJ antagonist 57*, APJ agonist -7, CCR6 antag 64*, CXCR6 block 41*, EBI2 antag -5, B2AR ag 19 and APJ antag conf 98*.
Screening Cc1cccc(S(=O)(=O)N(C)C[C@@H]2OCc3cn(nn3)CCCC(=O)N([C@H](C)CO)C[C@H]2C)c1 returned CXCR6 block -5 and EBI2 antag -2.
For CCCCN(CCCC)C(=S)N/N=C/c1c(C)[nH]n(-c2ccccc2)c1=O the results were APJ antagonist 75*, APJ agonist -14, CCR6 antag 113*, CXCR6 block 98*, EBI2 antag 49*, B2AR ag 15 and APJ antag conf 126*.
N#Cc1ccc(S(=O)(=O)NCC(=O)OCC(=O)N2CCCC2=O)cc1 was read as APJ antagonist -35, APJ agonist 1, CCR6 antag 3, CXCR6 block -9, EBI2 antag -1 and B2AR ag -1.
`CC(=O)Nc1ccc(Cc2ccc3[nH]c(=O)cc(C)c3c2)cc1` gave APJ antagonist 44*, APJ agonist -3 and APJ antag conf 9.
Screening COc1cc(/C=C2\C(=O)ON=C2c2ccccc2)cc(Cl)c1O returned APJ antagonist 46*, APJ agonist -5, CCR6 antag 50, CXCR6 block 17, EBI2 antag -9, B2AR ag -92 and APJ antag conf 66*.
For Cc1ccc(NC(=S)NNc2ncc(C(F)(F)F)cc2Cl)c(C)c1 the results were APJ antagonist 53*, APJ agonist -10, CCR6 antag 81*, CXCR6 block 65*, EBI2 antag 24, B2AR ag -2 and APJ antag conf 49.

Screening data from PubChem.
